Hits are enriched below; roughly 2.9% of the tested compounds scored in any of these assays.
PGC1a acetyl inh – modulators of PGC1a acetylation. 350,000 compounds, 0.17% hits. inhibition, % at 15.6 µM. U2OS PGC1a acetylation, AlphaScreen anti-acetyl-lysine; with virally co-expressed GCN5 acetyltransferase. AID 651687;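 active = every replicate shows inhibition of at least 40%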;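 also: 0% = neutral control wells and 100% = positive control wells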
Ecoli rRNA inh – inhibits bacterial ribosomal RNA function over humanized ribosomes. 350,000 compounds, 1.6% hits. GFP signal change (wild-type ribosome), % (test concentration not listed). AID 720706. E. coli WT GFP vs humanized-ribosome RFP mutants, fluorescence, 24 h; stronger effect = lower value; DMSO median 0, no signal -100;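 active = significant combined selectivity score with lowered wild-type GFP, culture density cut under 30%, mutant RFP and density less affected; inactive = any of these conditions unmet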
FGF22 binding-1 – binders of recombinant human FGF22 by thermal shift; Q9HCT0; SYPRO orange fluorescence; percent of sucrose octasulfate shift, DMSO zero; activity (Tm shift, normalised), % at 9.99 µM; 340,000 compounds, 1.5% hits; AID 651658;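 active = mean Tm shift, scaled 0 neutral to 100 positive control, at about 1.3% or above, every replicate too, limit read from the data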
Target sequence (Q9HCT0 whole entry, looked up): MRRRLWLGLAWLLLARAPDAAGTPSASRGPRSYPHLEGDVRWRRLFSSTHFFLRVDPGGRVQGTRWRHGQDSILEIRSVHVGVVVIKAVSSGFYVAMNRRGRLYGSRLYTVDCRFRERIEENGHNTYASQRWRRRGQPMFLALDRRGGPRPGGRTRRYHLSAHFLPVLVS
Cneo AK release – Cryptococcus neoformans lysis via adenylate kinase release | C. neoformans lysis, adenylate kinase release luminescence, 4 h; normalised: neutral wells 0, clomiphene wells 100 | lysis activity, % at 15 µM | 360,000 compounds, 0.2% hits | AID 651654;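 active = mean lysis activity across replicates of at least 80%, whatever share of replicates individually reach that level; inactive = mean lysis activity below 80%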
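Assay system: Cryptococcus neoformans yeast cells / Dosing: single-point compound dose / Timing: 4 h at 37 °C static, read 1 h later / Measured by: luminescence of released adenylate kinase using an AK detection reagent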
Vif imaging – HIV Vif inhibition; AID 602346; 340,000 compounds, 0.35% hits; inhibition, % at 7.49 µM; HEK293T cells, Vif self-association by quenched fluorescence, imaging, 24 h; in the data active = inhibition above about 50%, passing the limit was not always enough
PglD inh – PglD (C. jejuni) enzyme inhibition; purified PglD enzyme, DTNB colorimetric CoA detection; inhibition, % at 12.5 µM; 360,000 compounds, 0.098% hits; in the data active = inhibition above about 16%, passing the limit was not always enough
PglD inh SP – blocks Campylobacter jejuni PglD acetyltransferase activity; shares compounds with PglD inh; Purified C. jejuni PglD, DTNB absorbance 412 nm; inhibition, % at 20 µM; 320 tested, under 10 active; AID 743156;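 active = mean inhibition across replicates of at least 20% with every single replicate also at 20% or more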;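 also: initial rate of CoA release by acetyl transfer from AcCoA to the UDP-4-amino sugar; 0% = median of neutral control wells and 100% = median of positive control wells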
FGF22 binding-2 – FGF22 (human) binding in thermal shift; shares compounds with FGF22 binding-1; recombinant FGF22 thermal shift, SYPRO orange fluorescence; thermal shift activity, °C (ΔTm) at 38 µM; 1,000 compounds, 2% hits; AID 720646;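 active = fitted rise in melting shift crosses a set limit at or below the top valid dose tested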
SYPRO no-protein – shows thermal shift signal without protein, FGF22 counter-screen; compound-only SYPRO orange thermal shift counter-screen, no protein; 1,000 compounds, 2% hits; AID 743019; AC50, µM (titrated, usually from 38 µM); shares compounds with FGF22 binding-1;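 active = rising signal whose fitted curve reaches the 0.54 level within the top valid dose, showing a melting point, actives reach about 13 µM in these data; inactive = the rest, including activity in the opposite direction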; also: value is where the raw curve crosses a fixed level and not half-maximal
* hit, by the source's call; i = inactive; x = not tested or not shown; ! = not active in a repeat.

SMILES | PGC1a acetyl inh | Ecoli rRNA inh | FGF22 binding-1 | Cneo AK release | Vif imaging | PglD inh | others
CCC(C)n1c(O)c(C(c2ccccn2)c2c(O)n(C(C)CC)c(=S)[nH]c2=O)c(=O)[nH]c1=S (configuration not stated) | 11 | 15 | 26* | 3 | 8 | -1 | FGF22 binding-2=-0.062;SYPRO no-protein=i
CCCNS(=O)(=O)c1ccc(OCC(=O)N2CCN(Cc3ccc4c(c3)OCO4)CC2)cc1 | 30 | x | x | -2 | -7 | 29* | PglD inh SP=8
N#Cc1cccc(-c2ccc([C@H]3[C@H](CO)N4CCCCN(C(=O)Cc5cccnc5)C[C@@H]34)cc2)c1 | -2 | -4 | 0 | 2 | x | 2
O=C(c1ccc(Cl)cc1)C1CCCN(Cc2ccc3nonc3c2)C1 (configuration not stated) | -9 | -28* | 0 | 2 | -8 | -6
O=Cc1cn(Cc2cccc([N+](=O)[O-])c2)c2ccccc12 | x | -21* | 1 | x | -3 | x
O=C(O)[C@H]1[C@H](CO)[C@H]2Cn3c(ccc(-c4cccc(F)c4)c3=O)[C@@H]1N2CCc1ccccc1 | 4 | -2 | 0 | -3 | x | 3
Cc1ccc(S(=O)(=O)N(C)C[C@H]2Oc3cc(Br)ccc3S(=O)(=O)N([C@H](C)CO)C[C@@H]2C)cc1 | -32 | 4 | 1.6*! | 0 | -18 | 0 | FGF22 binding-2=-1.9;SYPRO no-protein=10µM*
O=Cc1cn(CCCOc2ccccc2)c2ccccc12 | x | -49* | 0 | x | -3 | x
Cc1ccc(OC(=O)N(C)C[C@H]2OCc3ccccc3-c3c(n(C)c4ccccc34)C(=O)N([C@H](C)CO)C[C@@H]2C)cc1 | x | 0 | x | x | x | x
N/C(=N\[N+](=O)[O-])NCCCC(NC(=O)CNC(=O)c1ccccc1)C(=O)O (configuration not stated) | x | 2 | 2.5* | x | 5 | x | FGF22 binding-2=0.08;SYPRO no-protein=i
O=Cc1cn(Cc2ccccc2F)c2ccccc12 | 8 | -25* | 0 | x | -7 | x
COC(=O)[C@@H]1[C@@H](CO)[C@@H]2Cn3c(ccc(C4=CCCC4)c3=O)[C@H]1N2Cc1ccccn1 | x | 1 | 0 | -5 | x | -1
Cc1cc(C)cc(N2C(=O)/C(=C\c3ccc(N4CCN(C)CC4)o3)C(=O)NC2=S)c1 | -1 | x | 0 | 4 | 2 | 76* | PglD inh SP=-1
COC(=O)[C@H]1[C@H](CO)[C@H]2Cn3c(ccc(-c4ccccc4F)c3=O)[C@@H]1N2C(=O)C1CC1 | -5 | 3 | 0 | -3 | x | 1
CC(=O)c1cn(Cc2ccccc2F)c2ccccc12 | -37 | -4 | x | -3 | -9 | -1
C[C@]12CCC3C(CC[C@H]4C[C@@H](O)CC[C@]34C)C1C[C@@H](O)C2=O (some centres not stated) | -9 | -23* | 0 | 0 | 1 | 4
COc1ccc(-c2ccc3n(c2=O)C[C@@H]2[C@@H](CO)[C@H](C(=O)O)[C@H]3N2C(=O)c2ccccc2F)cc1 | x | 2 | 0 | -2 | x | -1
C=CCN1[C@@H]2CN(S(C)(=O)=O)C[C@H]1C2c1ccccc1 (some centres not stated) | x | -1 | x | x | x | x
OC(CNCCc1c[nH]c2ccccc12)c1ccccc1 (configuration not stated) | x | 9 | 1.4* | -2 | 32 | -5 | FGF22 binding-2=-0.17;SYPRO no-protein=i
O=C(NN=Cc1ccc(N(CCCl)CCCl)cc1)c1cc(=O)[nH]c(=O)[nH]1 | 5 | 18 | 44* | 1 | 3 | -6
C[C@@H]1O[C@@H](O[C@H]2C[C@@H](O)[C@]3(CO)[C@H]4[C@H](O)C[C@]5(C)[C@@H](C6COC(=O)C6)CC[C@]5(O)[C@@H]4CC[C@]3(O)C2)[C@H](O)[C@H](O)[C@H]1O (some centres not stated) | 0 | x | 0 | 0 | -10 | 5
Cc1ccc(OC(=O)N(C)C[C@@H]2OCc3cnnn3CCCC(=O)N([C@@H](C)CO)C[C@H]2C)cc1 | -1 | 15 | 0 | 8 | x | 5
CCC(C)n1c(O)c(C=NC(C)c2ccccc2)c(=O)[nH]c1=S (configuration not stated) | x | x | 0 | x | 20 | x
CN1C(=O)C(=Cc2ccc(SC3CCCCC3)o2)C(=O)N(C)C1=O | 14 | x | 43* | x | 2 | x

Assay outcomes deposited in PubChem BioAssay by Broad Institute.
